Experimental data as given in publication PMC7821153 (Chemical Biology & Drug Design, 2020).

Columns and labels:
Type in all cases: cell-based
[1] = system: HIV-1 NNRTI-resistant mutant Y181C; assay: Single-round infectivity assay, Y181C; details: Human immunodeficiency virus 1, read-out: EC50 Y181C
Outline: (§1)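 Single-round infection with the HIV-1-based vector pNLNgoMIVR-ΔENV.LUC (Env-deleted, luciferase-carrying) bearing the indicated RT mutation(s), used to derive EC50. The mutant vectors are previously described constructs.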

[2] = system: HIV-1 NNRTI-resistant mutant L100I; assay: Single-round infectivity assay, L100I; details: Human immunodeficiency virus 1, read-out: EC50 L100I
Outline: as §1

WT HIV-1 = assay: Single-round infectivity assay, WT RT vector; details: for EC50: Human immunodeficiency virus 1, read-out: EC50 WT; for TI (therapeutic index): calculated from CC50 and WT EC50
Outline: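 Single-round infection with an HIV-1-based vector (pNLNgoMIVR-ΔENV.LUC, Env-deleted, luciferase-carrying) with wild-type RT, used to derive EC50. Therapeutic index is calculated from CC50 (ATP-dependent luminescence assay) and wild-type EC50. Three independent experiments (n = 3), with standard deviations.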

[3] = system: HIV-1 NNRTI-resistant mutant H221Y; assay: Single-round infectivity assay, H221Y; details: Human immunodeficiency virus 1, read-out: EC50 H221Y
Outline: as §1

[4] = Cellular cytotoxicity, ATP-dependent luminescence assay
Outline: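 Cytotoxicity measured by ATP-dependent luminescence, with CC50 derived. Values are from three independent experiments (n = 3), and standard deviations are reported.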

[5] = system: HIV-1 NNRTI-resistant mutant K103N/Y181C; assay: Single-round infectivity assay, K103N/Y181C; details: Human immunodeficiency virus 1, read-out: EC50 K103N/Y181C
Outline: as §1

[6] = system: HIV-1 NNRTI-resistant mutant Y188L; assay: Single-round infectivity assay, Y188L; details: Human immunodeficiency virus 1, read-out: EC50 Y188L
Outline: as §1

[7] = system: HIV-1 NNRTI-resistant mutant K103N; assay: Single-round infectivity assay, K103N; details: Human immunodeficiency virus 1, read-out: EC50 K103N
Outline: as §1

[8] = system: HIV-1 NNRTI-resistant mutant E138K; assay: Single-round infectivity assay, E138K; details: Human immunodeficiency virus 1, read-out: EC50 E138K
Outline: as §1

[9] = system: HIV-1 NNRTI-resistant mutant P236L; assay: Single-round infectivity assay, P236L; details: read-out: EC50 P236L; single-round infection, n = 3
Outline: as §1

[10] = system: HIV-1 RT-resistant mutant K101E/M184V; assay: Single-round infectivity assay, K101E/M184V; details: read-out: EC50 K101E/M184V; single-round infection, n = 3
Outline: as §1

[11] = system: HIV-1 NNRTI-resistant mutant V106A/G190A/F227L; assay: Single-round infectivity assay, V106A/G190A/F227L; details: Human immunodeficiency virus 1, read-out: EC50 V106A/G190A/F227L
Outline: as §1

[12] = system: HIV-1 NNRTI-resistant mutant G190A; assay: Single-round infectivity assay, G190A; details: read-out: EC50 G190A; single-round infection, n = 3
Outline: as §1

[13] = system: HIV-1 DOR-resistant mutant V106A/F227L/L234I; assay: Single-round infectivity assay, V106A/F227L/L234I; details: read-out: EC50 V106A/F227L/L234I; single-round infection, n = 3
Outline: as §1

[14] = system: HIV-1 NNRTI-resistant mutant K103N/P225H; assay: Single-round infectivity assay, K103N/P225H; details: Human immunodeficiency virus 1, read-out: EC50 K103N/P225H
Outline: as §1

[15] = system: HIV-1 RT-resistant mutant D67E; assay: Single-round infectivity assay, D67E; details: read-out: EC50 D67E; single-round infection, n = 3
Outline: as §1

[16] = system: HIV-1 NNRTI-resistant mutant M230L; assay: Single-round infectivity assay, M230L; details: Human immunodeficiency virus 1, read-out: EC50 M230L
Outline: as §1

[17] = system: HIV-1 RT-resistant mutant K101E/M184I; assay: Single-round infectivity assay, K101E/M184I; details: read-out: EC50 K101E/M184I; single-round infection, n = 3
Outline: as §1

[18] = system: HIV-1 NNRTI-resistant mutant L100I/K103N; assay: Single-round infectivity assay, L100I/K103N; details: Human immunodeficiency virus 1, read-out: EC50 L100I/K103N
Outline: as §1

[19] = system: HIV-1 RT-resistant mutant K101E; assay: Single-round infectivity assay, K101E; details: Human immunodeficiency virus 1, read-out: EC50 K101E
Outline: as §1

[20] = system: HIV-1 NNRTI-resistant mutant G190S; assay: Single-round infectivity assay, G190S; details: read-out: EC50 G190S; single-round infection, n = 3
Outline: as §1

[21] = system: HIV-1 DOR-resistant mutant L234I; assay: Single-round infectivity assay, L234I; details: read-out: EC50 L234I; single-round infection, n = 3
Outline: as §1

[22] = system: HIV-1 DOR-resistant mutant V106A/F227L; assay: Single-round infectivity assay, V106A/F227L; details: read-out: EC50 V106A/F227L; single-round infection, n = 3
Outline: as §1

Compound	EC50 [1] [nM]	EC50 [2] [nM]	EC50 (WT HIV-1) [nM]	TI (therapeutic index) (WT HIV-1)	EC50 [3] [nM]	CC50 [4] [nM]	EC50 [5] [nM]	EC50 [6] [nM]	EC50 [7] [nM]	EC50 [8] [nM]	EC50 [11] [nM]	EC50 [14] [nM]	EC50 [16] [nM]	EC50 [18] [nM]	EC50 [19] [nM]	also measured
Cc1cc(/C=C/C#N)cc(C)c1Nc1ncc(N)c(Nc2c(C)cc(/C=C/C#N)cc2C)n1 [Compound 6, (2E,2′E)‐3,3′‐(((5‐aminopyrimidine‐2,4‐diyl)bis(azanediyl))bis(3,5‐dimethyl‐4,1‐phenylene))diacrylonitrile]	2760 ± 580	3640	27.2 ± 3.3	1,651	79.2 ± 6.4	44900 ± 600	> 5000	> 5000	75.5 ± 5.6	1070 ± 60						
Cc1cc(/C=C/C#N)cc(C)c1Nc1nc(Nc2ccc3cc(C#N)ccc3c2)ncc1N [Compound 7, (E)‐6‐((5‐amino‐4‐((4‐(2‐cyanovinyl)‐2,6‐dimethylphenyl)amino)pyrimidin‐2‐yl)amino)‐2‐naphthonitrile]	15.6 ± 2	4.5 ± 0.4	2.3 ± 0.3	10,000	2.8 ± 0.2	23000 ± 2300	156 ± 12.7	152 ± 21.3	4 ± 0.8	27.6 ± 2.4	5.2 ± 1	25.3 ± 3	21.4 ± 4.2	265 ± 5.9	9.9 ± 2	EC50 [9]: 1.2 ± 0.3 nM; EC50 [10]: 3 ± 0.3 nM; EC50 [12]: 1.4 ± 0.1 nM; EC50 [13]: 3.5 ± 0.2 nM; EC50 [15]: 9.7 ± 1.2 nM; EC50 [17]: 9.4 ± 0.4 nM
Cc1cc(/C=C/C#N)cc(C)c1Nc1nc(Nc2ccc3cc(/C=C/C#N)ccc3c2)ncc1N [Compound 8, (E)‐3‐(4‐((5‐amino‐2‐((6‐((E)‐2‐cyanovinyl)naphthalen‐2‐yl)amino)pyrimidin‐4‐yl)amino)‐3,5‐dimethylphenyl)acrylonitrile]	264 ± 15.9	242 ± 35.4	6.8 ± 0.6	1,588	18.7 ± 2.5	10800 ± 700	1990	3070	121 ± 9.7	534 ± 27.1						
Cc1cc(/C=C/C#N)cc(C)c1Nc1ncc2ncn(-c3c(C)cc(/C=C/C#N)cc3C)c2n1 [Compound 9, (E)‐3‐(4‐((9‐(4‐((E)‐2‐cyanovinyl)‐2,6‐dimethylphenyl)‐9H‐purin‐2‐yl)amino)‐3,5‐dimethylphenyl)acrylonitrile]	> 5000	156 ± 30.6	10.4 ± 0.6	18,423	19.4 ± 2.2	192000 ± 11000	> 5000	> 5000	48 ± 4.2	150 ± 6.9						
Cc1cc(/C=C/C#N)cc(C)c1-n1cnc2cnc(Nc3ccc4cc(/C=C/C#N)ccc4c3)nc21 [Compound 11, (E)‐3‐(6‐((9‐(4‐((E)‐2‐cyanovinyl)‐2,6‐dimethylphenyl)‐9H‐purin‐2‐yl)amino)naphthalen‐2‐yl)acrylonitrile]	> 5000	78 ± 11.7	10.2 ± 1.9	1,676	17.1 ± 2.1	17100 ± 800	> 5000	> 5000	232 ± 22.3	> 5000						
Cc1cc(/C=C/C#N)cc(C)c1-n1cnc2cnc(Nc3ccc(/C=C/C#N)cc3)nc21 [Compound 13, (E)‐3‐(4‐((9‐(4‐((E)‐2‐cyanovinyl)‐2,6‐dimethylphenyl)‐9H‐purin‐2‐yl)amino)phenyl)acrylonitrile]	92.4 ± 10	28.6 ± 7.6	1.4 ± 0.2	>25,000	2.6 ± 0.7	> 250000	323 ± 56.7	208 ± 12	9.3 ± 0.7	29.1 ± 1.9	4.7 ± 0.9	29.1 ± 1.6	60 ± 0.9	252 ± 21.9	9.7 ± 1.2	EC50 [9]: 1.1 ± 0.05 nM; EC50 [10]: 3.9 ± 0.6 nM; EC50 [13]: 5.4 ± 1.1 nM; EC50 [20]: 1.2 ± 0.3 nM; EC50 [21]: 1.8 ± 0.4 nM; EC50 [15]: 9.5 ± 1.8 nM; EC50 [17]: 7 ± 0.6 nM
Cn1c(Cn2ccc(C(F)(F)F)c(Oc3cc(Cl)cc(C#N)c3)c2=O)n[nH]c1=O [DOR, doravirine, reference compound]	2 ± 0.2	1.1 ± 0.2		>25,000	4.6 ± 1.8		11.3 ± 5.9	> 100	4.5 ± 2.8	13.9 ± 2.4	> 100	25.3 ± 4.5	51.1 ± 6.5	2 ± 0.8	0.4 ± 0.04	
O=C1Nc2ccc(Cl)cc2[C@@](C#CC2CC2)(C(F)(F)F)O1 [EFV, efavirenz, reference compound]	1.6 ± 0.1	5.4 ± 0.9	0.9 ± 0.1	>25,000	2.2 ± 0.4	36400 ± 1600	36 ± 8.4	76.8 ± 6.5	35.8 ± 9.1	2.5 ± 0.4	185 ± 19.8	50.4 ± 3.1	14.3 ± 2	488 ± 50	11 ± 1.2	
Cc1cc(/C=C/C#N)cc(C)c1Nc1ccnc(Nc2ccc(C#N)cc2)n1 [RPV, rilpivirine, reference compound]	1.4 ± 0.4	0.1 ± 0.03		>25,000	1.3 ± 0.1		3.5 ± 0.3	2.3 ± 0.2	1 ± 0.2	1 ± 0.1	0.5 ± 0.02	0.6 ± 0.2	1.7	2.3 ± 0.2	2.6 ± 1.6	EC50 [22]: 0.8 ± 0.1 nM
